Experimental data as given in paper PMC8526772 (The Journal of Biological Chemistry, 2021).
Changes are numbered by the printed parent chain.

Experiments:
Assay in all cases: fluorescence-binding assay
JHAMT2-D^92A = biological target: T1, JHAMT2-D^92A (Bombyx mori, UniProt A0A8M0FGR8, D92A)
T1 sequence (A0A8M0FGR8 1-267 D92A): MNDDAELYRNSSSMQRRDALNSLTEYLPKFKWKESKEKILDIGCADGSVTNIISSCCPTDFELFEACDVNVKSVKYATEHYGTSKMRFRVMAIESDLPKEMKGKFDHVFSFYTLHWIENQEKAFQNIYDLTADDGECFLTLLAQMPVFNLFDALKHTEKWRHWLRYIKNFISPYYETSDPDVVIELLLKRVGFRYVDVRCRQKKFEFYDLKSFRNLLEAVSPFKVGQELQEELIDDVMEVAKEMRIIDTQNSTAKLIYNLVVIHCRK
Outline: (§1)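 Intrinsic tryptophan fluorescence quenching used 2 μM recombinant B. mori JHAMT (wild type or point mutant) in 20 mM Tris-HCl pH 8.0, 200 mM NaCl, equilibrated 2 min at 25 °C. Ligand was titrated at final 0–1.5 mM SAM (cofactor binding) or 0–0.1 mM FA (substrate binding). Excitation was 280 nm with emission recorded 300–450 nm. Kd was fitted from quenching data as mean ± s.d. of n = 3.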

JHAMT1-T^112A = biological target: T2, JHAMT1-T^112A (Bombyx mori, UniProt Q767F1, T112A)
T2 sequence (Q767F1 1-278 T112A): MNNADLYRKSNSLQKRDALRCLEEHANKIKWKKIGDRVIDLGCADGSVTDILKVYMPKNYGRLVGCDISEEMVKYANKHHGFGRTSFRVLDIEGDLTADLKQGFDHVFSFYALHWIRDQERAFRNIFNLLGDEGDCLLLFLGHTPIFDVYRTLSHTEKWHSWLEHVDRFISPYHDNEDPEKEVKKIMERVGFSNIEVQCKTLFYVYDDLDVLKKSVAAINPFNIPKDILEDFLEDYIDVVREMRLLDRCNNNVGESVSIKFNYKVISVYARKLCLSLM
Outline: as §1

JHAMT1 = biological target: T3, JHAMT1 (Bombyx mori, UniProt Q767F1)
T3 sequence (Q767F1 1-278): T2 sequence (Q767F1 1-278 T112A) with A112T
Outline: as §1

JHAMT2-T^113A = biological target: T4, JHAMT2-T^113A (Bombyx mori, UniProt A0A8M0FGR8, T113A)
T4 sequence (A0A8M0FGR8 1-267 T113A): T1 sequence (A0A8M0FGR8 1-267 D92A) with A92D, T113A
Outline: as §1

JHAMT1-D^91A = biological target: T5, JHAMT1-D^91A (Bombyx mori, UniProt Q767F1, D91A)
T5 sequence (Q767F1 1-278 D91A): T2 sequence (Q767F1 1-278 T112A) with D91A, A112T
Outline: as §1

JHAMT2 = biological target: T6, JHAMT2 (Bombyx mori, UniProt A0A8M0FGR8)
T6 sequence (A0A8M0FGR8 1-267): T1 sequence (A0A8M0FGR8 1-267 D92A) with A92D
Outline: as §1

For `C[S+](CC[C@H](N)C(=O)[O-])C[C@H]1O[C@@H](n2cnc3c(N)ncnc32)[C@H](O)[C@@H]1O` (stereo partly drawn) [SAM, S-adenosyl-L-methionine], the Kd (JHAMT2-D^92A) was 261 ± 18.1 µM, the Kd (JHAMT1-T^112A) was 191 ± 12.7 µM and the Kd (JHAMT1) was 38.7 ± 3.42 µM. It also gave a Kd (JHAMT2-T^113A) of 144 ± 9.91 µM, a Kd (JHAMT1-D^91A) of 229 ± 18.1 µM and a Kd (JHAMT2) of 42.6 ± 5.83 µM.
